Bioassay records as filed in PubChem BioAssay.
The list is not random: actives were taken first. Their share in the collection is about 1.9%.
STEP inh – STEP (human) phosphatase inhibition; hit rate 0.25% among 360,000; P54829; recombinant STEP, OMFP fluorogenic substrate, fluorescence; inhibition, % at 20 µM;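 active means inhibition at 20 µM, scaled per plate between control wells, above about 37%, limit read from the data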;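 further: 0% = DMSO with enzyme and substrate and 100% = substrate only without enzyme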
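Also added – OMFP at 25 µM · Test system – STEP tyrosine phosphatase · Technique – FITC-channel fluorescence of OMFP product · Schedule – 20 min at room temperature, dark · Evaluation – control-normalized % inhibition with plate pattern correction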
SUMO1 PPI mod – SUMO1-SIM interaction modulation; P63165; SUMO1 binding to a labelled peptide, TR-FRET, 1 h; inhibition, % at 20 µM; hit rate 0.33% among 360,000; AID 602429; in the data active means inhibition above about 37%
DNMT1 block – blocks human DNA methyltransferase DNMT1; DNMT1 molecular beacon, Hinp1I cleavage, fluorescence; inhibition (reported as % activation of signal), % at 10 µM; hit rate 0.83% among 360,000; P26358; in the data active means inhibition above about 50%
Target sequence (P26358 504-1616 limits assumed): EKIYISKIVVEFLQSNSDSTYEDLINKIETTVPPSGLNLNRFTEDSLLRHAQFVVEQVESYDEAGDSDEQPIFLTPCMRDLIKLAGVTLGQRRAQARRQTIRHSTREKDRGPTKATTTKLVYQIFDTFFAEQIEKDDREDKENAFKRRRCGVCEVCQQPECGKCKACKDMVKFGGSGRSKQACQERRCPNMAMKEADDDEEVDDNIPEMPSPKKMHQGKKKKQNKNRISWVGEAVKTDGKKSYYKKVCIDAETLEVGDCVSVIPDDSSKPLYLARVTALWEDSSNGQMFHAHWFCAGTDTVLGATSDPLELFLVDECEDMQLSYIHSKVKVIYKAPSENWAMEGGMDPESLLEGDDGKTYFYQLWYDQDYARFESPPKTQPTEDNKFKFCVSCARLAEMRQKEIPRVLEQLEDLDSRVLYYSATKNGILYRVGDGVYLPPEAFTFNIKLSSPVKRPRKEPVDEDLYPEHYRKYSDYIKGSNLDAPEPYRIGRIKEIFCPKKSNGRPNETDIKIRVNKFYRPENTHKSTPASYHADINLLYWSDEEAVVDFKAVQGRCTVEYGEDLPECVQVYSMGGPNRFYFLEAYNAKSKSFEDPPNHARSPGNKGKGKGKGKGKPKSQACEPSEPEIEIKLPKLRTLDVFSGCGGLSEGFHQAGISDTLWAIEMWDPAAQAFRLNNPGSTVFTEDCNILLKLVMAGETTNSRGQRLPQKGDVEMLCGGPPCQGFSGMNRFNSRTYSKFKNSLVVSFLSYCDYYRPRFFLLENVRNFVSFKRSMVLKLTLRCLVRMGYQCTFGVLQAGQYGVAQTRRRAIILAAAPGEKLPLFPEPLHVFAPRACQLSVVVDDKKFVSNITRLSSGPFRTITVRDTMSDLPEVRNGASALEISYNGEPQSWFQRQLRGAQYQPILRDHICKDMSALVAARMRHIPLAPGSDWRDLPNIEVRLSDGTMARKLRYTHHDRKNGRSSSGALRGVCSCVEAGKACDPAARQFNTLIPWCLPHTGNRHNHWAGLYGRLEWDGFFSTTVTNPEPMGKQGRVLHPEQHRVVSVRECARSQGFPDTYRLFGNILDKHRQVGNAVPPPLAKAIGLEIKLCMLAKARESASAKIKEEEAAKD
Scp1 inh – inhibitors of human Scp-1 phosphatase. Recombinant Scp1, phosphopeptide, malachite green phosphate absorbance. hit rate 0.88% among 340,000. Q9GZU7. AID 493091. inhibition, % at 20 µM;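 active means inhibition above about 50% at 20 µM, limit read from the data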;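 further: plate controls were DMSO wells with enzyme for no effect and wells lacking enzyme for full effect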
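Times: enzyme reaction 45 min at room temperature, colour 5 min, stabilisation 30 min. Material: SCP-1 catalytic fragment, aa 76-261. Medium: Acidic Tris acetate buffer with magnesium and detergent. Signal: colorimetric free-phosphate detection, absorbance 630 nm. Read-out basis: % inhibition of SCP-1 phosphate liberation. Reagent: Phosphorylated 17-residue peptide substrate.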
LMPTP block – blocks human LMPTP phosphatase | P24666 | recombinant LMPTP-A, OMFP fluorogenic substrate, fluorescence intensity | inhibition, % at 20 µM | hit rate 0.22% among 360,000;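 active means compounds that cut the enzyme signal by at least half of the control window in the single-dose screen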;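 further: plate controls were DMSO wells with enzyme plus substrate for no effect and substrate without enzyme for full effect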
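material = LMPTP-A | quantity = 0.625 nM enzyme | reagent = OMFP substrate, 400 µM final | buffer or medium = Bis-Tris pH 6.0, DTT, detergent | detection = endpoint fluorescence intensity from OMFP dephosphorylation | dosing = single 20 µM dose | read-out basis = % inhibition relative to no-enzyme and uninhibited control wells | control set = no-enzyme and uninhibited controls | timing = 50 min at room temperature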
SUMO HTRF inh – inhibitors of human SUMOylation (UBC9); HTRF SUMOylation assay, SAE1/SAE2 + UBC9, in vitro; hit rate 0.36% among 290,000; AID 2006; inhibition, % at 35 µM; in the data active means inhibition above about 50%, passing the limit was not always enough
The depositor's hits bear a star; . = not tested or not shown; ! = a repeat was not active.

SMILES | STEP inh | SUMO1 PPI mod | DNMT1 block | Scp1 inh | LMPTP block | SUMO HTRF inh
Cc1ccc(-n2c(C)cc(/C=C3/C(=O)NC(=O)N(Cc4ccco4)C3=O)c2C)cc1 | 2 | 1 | 41 | 9 | 2 | 5
Nc1c(C(=O)NC2CCCC2)c2nc3ccccc3nc2n1CC1CCCO1 (stereo not given) | 0 | 41* | 47 | 6 | 8 | 102
CCOC(=O)c1cccc(C2=C(CNC(=O)c3nccs3)[C@H]3CC[C@@H](C2)N3Cc2ccccc2)c1 | -1 | -3 | -3 | . | -1 | .
CCOc1cc2c(cc1OCC)-n1cccc1C(c1cccc(F)c1F)NC2 (stereo not given) | 2 | -1 | 3 | -6 | -1 | -8
Cc1cccc(N2C(=O)/C(=C/c3ccc(CN(CCC#N)S(C)(=O)=O)o3)C(=O)NC2=S)c1 | 3 | 25 | 58* | 26 | 4 | 12
COc1ccc(C(=O)C2CCCN(CCc3ccccc3)C2)cc1OC (stereo not given) | 1 | -2 | 4 | . | -1 | .
Clc1ccc(C(c2ccc(Cl)cc2)n2cc[n+](CC(OCc3ccc(Cl)cc3Cl)c3ccc(Cl)cc3Cl)c2)cc1 (stereo not given) | 8 | 80* | -55 | -1 | 32 | .
Clc1ccc(C2NCCc3[nH]cnc32)cc1 (stereo not given) | 2 | 41* | -4 | -11 | -2 | -8
C/C(=N\NC(=O)c1ccccc1)c1c(O)n(C2CCCCC2)c(=O)[nH]c1=O | 0 | 0 | 1 | -11 | -1 | -6
CCCC[C@@H](C)C[C@@H](C)C(=O)N(C)[C@@H](CC(C)C)C(=O)N[C@H](C(=O)N(C)[C@H](C(=O)N1C[C@@H](O)C[C@H]1C(=O)N1C(=O)C=C[C@@H]1C)C(C)C)C(C)OC(C)=O (stereo not given in full) | 0 | 9 | -6 | -23 | -1 | .
COc1ccc(OC)c(N2C(=O)NC(=O)/C(=C/c3ccc([N+](=O)[O-])s3)C2=O)c1 | 5 | 47* | 21 | 5 | 4 | 53
COC(=O)C1=C(c2ccccc2)C[C@@H]2CC[C@H]1N2C(=O)NCCS(C)=O (stereo not given in full) | -1 | 0 | 3 | -6 | -1 | .
Cc1ccc(OCCOc2cccc(C=C3C(=O)NC(=O)NC3=O)c2)c(C)c1 | 2 | 8 | 52* | -2 | 2 | 16
COc1ccc(/C=N\N=C(N)N)cc1 | 10 | -5 | 0 | -3 | 0 | -9
Cc1ccc(N2C(=O)NC(=O)/C(=C\c3cc(C)n(-c4cc(C(=O)O)cc(C(=O)O)c4)c3C)C2=O)cc1 | 5 | 12 | 41 | 51* | -1 | 21
O=C(O)CC1OCC=C2CN3CCC45C6=CC(=O)C(=O)C([N+](=O)[O-])=C6NC4C1C2CC35 (stereo not given) | 18 | 30 | 58* | 21 | 15 | 100*
Nc1c(C(=O)NCC2CCCO2)c2nc3ccccc3nc2n1Cc1ccco1 (stereo not given) | 2 | -4 | -19 | -20 | 3 | 37
CCCC12CN3CC(CCC)(CN(C1)C3c1ccccn1)C2=O (stereo not given) | 0 | 1 | 1 | -6 | -2 | -1
CC[N+]12CCC(CC1)C(=C(c1ccccc1)c1ccccc1)C2 | -2 | 1 | 4 | 9 | -2 | -8
CC[C@H]1CN2CCC1C[C@@H]2[C@H](O)c1ccnc2ccc(OC)cc12 (stereo not given in full) | -4 | 0 | -1 | -9 | -2 | .
Cc1nc2c(=O)n(C)c(=O)nc-2n(C)n1 | 79* | 29 | 128* | 0 | 73* | 103*
O=C1NC(=O)C(=Cc2cccc(OCCOc3ccccc3)c2)C(=O)N1 | -2 | 7 | -4 | -3 | 0 | 18
C=C1C(=O)[C@@]23C[C@H]4[C@@H]5[C@@]6(C)CCC[C@@]57[C@@H]2[C@@H](O)[C@@H]1C[C@H]3[C@H]7N4C6 | 3 | 6 | 2 | 10 | 1 | .
CCOC(=O)c1ccc(N2C(=O)CC(N3CCC(C#N)(c4ccccc4)CC3)C2=O)cc1 (stereo not given) | -1 | 0 | -4 | -5 | 0 | 1
Cc1ccccc1OP(=O)(Oc1ccccc1C)N1CCOCC1 | 4 | 2 | -1 | . | 0 | .
SMILES | STEP inh | SUMO1 PPI mod | DNMT1 block | Scp1 inh | LMPTP block | SUMO HTRF inh
N#CC(C#N)=NNc1ccc(S(N)(=O)=O)cc1 | 2 | 31 | 46 | 12 | 57* | 24
O=C(O)C1C(C(=O)O)C2(Cl)C(Cl)=C(Cl)C1(Cl)C2(Cl)Cl (stereo not given) | 10 | 22 | 28 | -15 | 65* | .
C[C@]12CC[C@H](OC(=O)CCC(=O)O)CC1=CCC1C2CC[C@@]2(C)C1CC[C@@H]2OC(=O)CCC(=O)O (stereo not given in full) | -3 | 31 | 0 | -5 | 1 | .
NC(N)=N/N=C/c1ccc(N(c2ccccc2)c2ccccc2)cc1 | 13 | 100* | 14 | -1 | 4 | 8
CC(C)CNC(=O)c1c(N)n(Cc2ccc3c(c2)OCO3)c2nc3ccccc3nc12 | -3 | 46* | -20 | -5 | 6 | 101
c1cncc(C2Nc3cccc4cccc(c34)N2)c1 | 6 | 3 | -15 | 34 | 33 | 63*!
CN(C)C1C(=O)C(C(N)=O)=C(O)C2(O)C(=O)C3=C(O)c4c(O)cccc4C(C)(O)C3C(O)C12 (stereo not given) | 6 | 8 | 53* | 16 | 52* | 32
C1CN(P2(N3CC3)=NP(N3CC3)(N3CC3)=NP(N3CC3)(N3CC3)=N2)CCO1 (stereo not given) | 3 | 4 | 7 | . | -6 | .
N#Cc1c(/N=C/c2c(O)n(Cc3ccco3)c(=O)[nH]c2=O)sc2c1CCCC2 | 7 | 5 | 67* | 43 | 3 | 20
CC(C)CNc1c2c(nc3ccccc13)CCC2 | 0 | 39* | 2 | -3 | 25 | 9
C=Cc1cc(OC)c2c(c1)c(=O)oc1c2cc(OC)c2c(O)ccc(C3OC(C)C(O)C(C)(O)C3O)c21 (stereo not given) | 8 | 48* | 62* | 81* | 11 | .
C=CCN(CC#CCOc1ccccc1OC)CC=C | . | . | . | . | . | 9
O=C1CC=C2C3CC4N(CCC45c4cc(O)c(O)cc4N1C25)CC3=CCBr (stereo not given) | 84* | 111* | 91* | 12 | 77* | .
Nc1ccc2c(c1)oc1ccccc12 | -2 | 0 | -12 | -4 | -2 | -5
COc1ccc(-c2nc3ccccc3c(=O)n2-c2nccs2)cc1 | -5 | 42* | -10 | -9 | -1 | 8
CCOc1ccc(N2C(=O)/C(=C/c3ccc(C)o3)C(=O)NC2=S)cc1 | 3 | 9 | 50* | 47 | 1 | -9
COc1ccccc1-n1c(-c2ccccc2)nc2ccccc2c1=O | 0 | -3 | 1 | -10 | -1 | 4
